Data published in ChEMBL document CHEMBL1137710, “Synthesis and in vitro antitumor activity of new quinoxaline derivatives” (2009).

Key:
Type in all cases: functional
T47D = experiment: Growth inhibition of human T47D cells after 48 hrs by sulforhodamine B assay
Procedure, shortened: (§1)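 Run in the NCI 60-human-tumour-cell-line panel, tested over a 5-log dose range. Dose–response curves gave three values per cell line, each as a log10 molar concentration: GI50 (50% inhibition of net cell growth), TGI (total inhibition of net growth) and LC50 (50% net cell death). The mean graph midpoint is the arithmetic mean over all lines, with insensitive lines entered at the highest concentration tested.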

SNB-75 = experiment: Growth inhibition of human SNB75 cells after 48 hrs by sulforhodamine B assay; settings: SNB-75, 48 h; procedure, shortened: as §1
EKVX = experiment: Growth inhibition of human EKVX cells after 48 hrs by sulforhodamine B assay
Procedure, shortened: (§2)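 NCI 60-human-tumor-cell-line panel, with compounds tested over a 5-log dose range. Values are taken from dose-response curves as log10 molar concentrations: GI50 is 50% net growth inhibition, TGI is total growth inhibition, and LC50 is 50% net cell death.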

[1] = Growth inhibition of human […] cells after 48 hrs by sulforhodamine B assay; procedure, shortened: as §2
SK-MEL-28 = experiment: Growth inhibition of human SK-MEL-28 cells after 48 hrs by sulforhodamine B assay; settings: SK-MEL-28, 48 h; procedure, shortened: as §2
A498 = experiment: Growth inhibition of human A498 cells after 48 hrs by sulforhodamine B assay; settings: A498, 48 h; procedure, shortened: as §2
CCRF-CEM = experiment: Growth inhibition of human CCRF-CEM cells after 48 hrs by sulforhodamine B assay; procedure, shortened: as §2
HOP-92 = experiment: Growth inhibition of human HOP92 cells after 48 hrs by sulforhodamine B assay; settings: HOP-92, 48 h; procedure, shortened: as §2
SR = experiment: Growth inhibition of human SR cells after 48 hrs by sulforhodamine B assay; procedure, shortened: as §1
A549 = experiment: Growth inhibition of human A549 cells after 48 hrs by sulforhodamine B assay; settings: A549, 48 h; procedure, shortened: as §2
K562 = experiment: Growth inhibition of human K562 cells after 48 hrs by sulforhodamine B assay; settings: K562, 48 h; procedure, shortened: as §2
HCT-116 = experiment: Growth inhibition of human HCT116 cells after 48 hrs by sulforhodamine B assay; settings: HCT-116, 48 h; procedure, shortened: as §2
NCI-H226 = experiment: Growth inhibition of human NCI-H226 cells after 48 hrs by sulforhodamine B assay; settings: NCI-H226, 48 h; procedure, shortened: as §2
SN12C = experiment: Growth inhibition of human SN12C cells after 48 hrs by sulforhodamine B assay; procedure, shortened: as §1
HT-29 = experiment: Growth inhibition of human HT-29 cells after 48 hrs by sulforhodamine B assay; settings: HT-29, 48 h; procedure, shortened: as §2
NCI/ADR-RES = experiment: Growth inhibition of human NCI/ADR-RES cells after 48 hrs by sulforhodamine B assay; procedure, shortened: as §2
SW-620 = experiment: Growth inhibition of human SW620 cells after 48 hrs by sulforhodamine B assay; settings: SW-620, 48 h; procedure, shortened: as §1
HL-60(TB) = experiment: Growth inhibition of human HL-60(TB) cells after 48 hrs by sulforhodamine B assay; settings: HL-60, 48 h
Procedure, shortened: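 Tested only on compounds active in a three-line prescreen, in the NCI 60-human-tumour-cell-line panel over a 5-log dose range. Values come from dose–response curves as log10 molar GI50, the concentration inhibiting 50% net cell growth. Log10 TGI (total growth inhibition) and log10 LC50 (50% net cell death) were derived too. Mean graph midpoints include insensitive lines at the highest concentration tested.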

M14 = experiment: Growth inhibition of human M14 cells after 48 hrs by sulforhodamine B assay; settings: M14, 48 h; procedure, shortened: as §2
DU-145 = experiment: Growth inhibition of human DU145 cells after 48 hrs by sulforhodamine B assay; settings: DU-145, 48 h; procedure, shortened: as §2
SK-MEL-2 = experiment: Growth inhibition of human SK-MEL-2 cells after 48 hrs by sulforhodamine B assay; settings: SK-MEL-2, 48 h; procedure, shortened: as §2
HCT-15 = experiment: Growth inhibition of human HCT15 cells after 48 hrs by sulforhodamine B assay; settings: HCT-15, 48 h; procedure, shortened: as §2
RXF 393 = experiment: Growth inhibition of human RXF393 cells after 48 hrs by sulforhodamine B assay; settings: RXF 393, 48 h; procedure, shortened: as §2
BT-549 = experiment: Growth inhibition of human BT549 cells after 48 hrs by sulforhodamine B assay; settings: BT-549, 48 h; procedure, shortened: as §2
ACHN = experiment: Growth inhibition of human ACHN cells after 48 hrs by sulforhodamine B assay
UACC-62 = experiment: Growth inhibition of human UACC62 cells after 48 hrs by sulforhodamine B assay; settings: UACC-62, 48 h; procedure, shortened: as §1
NCI-H23 = experiment: Growth inhibition of human NCI-H23 cells after 48 hrs by sulforhodamine B assay; settings: NCI-H23, 48 h; procedure, shortened: as §2
Malme-3M = experiment: Growth inhibition of human MALME-3M cells after 48 hrs by sulforhodamine B assay; procedure, shortened: as §2
LOX IMVI = experiment: Growth inhibition of human LOXIMVI cells after 48 hrs by sulforhodamine B assay; procedure, shortened: as §2
[2] = read-out: pLC50 (the source's name) (converted)

For `COc1cc(OC)cc(Oc2nc3cc(N)cc(N)c3nc2-c2ccccc2)c1`, the GI50 (T47D) was 2.34 µM, the CC50 (T47D; [2]) was 51.3 µM and the TGI (T47D; read-out: pTGI (converted)) was 9.12 µM. For the same molecule, the GI50 (SNB-75) was 0.126 µM, the TGI (SNB-75; read-out: pTGI (converted)) was 2.69 µM and the GI50 (EKVX) was 3.8 µM. For the same molecule, the TGI (EKVX; read-out: pTGI (converted)) was 19.5 µM, the GI50 [1] was 2.88 µM and the TGI ([1]; read-out: pTGI (converted)) was 8.51 µM. The GI50 (SK-MEL-28) was 3.16 µM, the CC50 (SK-MEL-28; [2]) was 38.9 µM and the TGI (SK-MEL-28; read-out: pTGI (converted)) was 15.5 µM. For the same molecule, the GI50 (A498) was > 100 µM, the CC50 (A498; [2]) was > 100 µM and the TGI (A498; read-out: pTGI (converted)) was > 100 µM. It also gave a GI50 (CCRF-CEM) of 1.95 µM, a TGI (CCRF-CEM; read-out: pTGI (converted)) of 8.71 µM and a GI50 (HOP-92) of 1.35 µM. It also gave a TGI (HOP-92; read-out: pTGI (converted)) of 8.91 µM, a GI50 (SR) of 1.86 µM and a TGI (SR; read-out: pTGI (converted)) of 28.8 µM. The GI50 (A549) was 2.88 µM, the TGI (A549; read-out: pTGI (converted)) was 13.2 µM and the GI50 (K562) was 3.8 µM. The TGI (K562; read-out: pTGI (converted)) was 32.4 µM, the GI50 (HCT-116) was 2.34 µM and the TGI (HCT-116; read-out: pTGI (converted)) was 10 µM. It also gave a GI50 (NCI-H226) of 6.61 µM, a TGI (NCI-H226; read-out: pTGI (converted)) of 42.7 µM and a GI50 (SN12C) of 17 µM. The CC50 (SN12C; [2]) was 69.2 µM, the TGI (SN12C; read-out: pTGI (converted)) was 34.7 µM and the GI50 (HT-29) was 4.37 µM. The TGI (HT-29; read-out: pTGI (converted)) was 17.8 µM, the GI50 (NCI/ADR-RES) was 1.12 µM and the CC50 (NCI/ADR-RES; [2]) was 18.2 µM. The TGI (NCI/ADR-RES; read-out: pTGI (converted)) was 3.89 µM, the GI50 (SW-620) was 2.24 µM and the CC50 (SW-620; [2]) was 31.6 µM. The TGI (SW-620; read-out: pTGI (converted)) was 10.2 µM, the GI50 (HL-60(TB)) was 3.09 µM and the TGI (HL-60(TB); read-out: pTGI (converted)) was 25.7 µM. The GI50 (M14) was 1.58 µM, the CC50 (M14; [2]) was 28.8 µM and the TGI (M14; read-out: pTGI (converted)) was 7.76 µM. The GI50 (DU-145) was 21.9 µM, the CC50 (DU-145; [2]) was > 100 µM and the TGI (DU-145; read-out: pTGI (converted)) was 57.5 µM. It also gave a GI50 (SK-MEL-2) of 2.29 µM, a CC50 (SK-MEL-2; [2]) of 38 µM and a TGI (SK-MEL-2; read-out: pTGI (converted)) of 10.2 µM. The GI50 (HCT-15) was 2.04 µM, the TGI (HCT-15; read-out: pTGI (converted)) was 12.3 µM and the GI50 (RXF 393) was 5.37 µM. For the same molecule, the CC50 (RXF 393; [2]) was 44.7 µM, the TGI (RXF 393; read-out: pTGI (converted)) was 18.2 µM and the GI50 (BT-549) was 1.48 µM. It also gave a CC50 (BT-549; [2]) of 38 µM, a TGI (BT-549; read-out: pTGI (converted)) of 6.92 µM and a GI50 (ACHN) of 14.8 µM. It also gave a TGI (ACHN; read-out: pTGI (converted)) of 33.9 µM, a GI50 (UACC-62) of 4.07 µM and a CC50 (UACC-62; [2]) of 47.9 µM. The TGI (UACC-62; read-out: pTGI (converted)) was 18.2 µM, the GI50 (NCI-H23) was 1.7 µM and the TGI (NCI-H23; read-out: pTGI (converted)) was 12.6 µM. It also gave a GI50 (Malme-3M) of 0.427 µM, a CC50 (Malme-3M; [2]) of 30.2 µM and a TGI (Malme-3M; read-out: pTGI (converted)) of 5.13 µM. It also gave a GI50 (LOX IMVI) of 2.95 µM and a TGI (LOX IMVI; read-out: pTGI (converted)) of 12.9 µM.
